Source: ChEMBL document CHEMBL3244252, “Adriamycin analogues. 3. Synthesis of N-alkylated anthracyclines with enhanced efficacy and reduced cardiotoxicity” (J Med Chem, 1979)

Experiments:
L1210 [1] = assay: Inhibition of DNA synthesis in mouse L1210 cells; assay type: functional; conditions: read-out: ED50 (the source's name)
In short: (§1)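 L1210 leukemia cells. Drugs were first dissolved in Me2SO to a final 1% Me2SO in the assay medium. Inhibition of DNA and RNA synthesis was measured separately and reported as ED50 (50% inhibitory dose, μM). Selectivity is the ratio of the DNA ED50 to the RNA ED50.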

P388 [2] = assay: Antitumor activity against ip dosed mouse P388 cells allografted in CDF/BDF mouse assessed as survival time administered as qd for 1 to 9 days relative to control; assay type: functional
Calf thymus DNA = assay: Binding affinity to calf thymus DNA assessed as change in melting temperature; assay type: nucleic-acid assay; conditions: Bos taurus
In short: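 Drug first dissolved in Me2SO to a final 5% Me2SO in the assay medium. DNA binding is read as the shift in DNA melting temperature (ΔTm). ΔTm below 1 is taken as insignificant binding.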

L1210 [3] = assay: Inhibition of RNA synthesis in mouse L1210 cells; assay type: functional; conditions: read-out: ED50 (the source's name); in short: as §1
L1210 [4] = assay: Selectivity ratio of ED50 for inhibition of DNA synthesis in mouse L1210 cells to ED50 for inhibition of RNA synthesis in mouse L1210 cells; assay type: functional; in short: as §1
P388 [5] = assay: Antitumor activity against mouse P388 cells allografted in CDF/BDF mouse assessed as survival time at 1.56 mg/kg, ip administered as qd for 1 to 9 days relative to control; assay type: functional; conditions: route intraperitoneal
P388 [6] = assay: Antitumor activity against mouse P388 cells allografted in CDF/BDF mouse assessed as survival time at 18 mg/kg, ip administered as qd on day 5, 9, 13; assay type: functional; conditions: route intraperitoneal
P388 [7] = assay: Antitumor activity against mouse P388 cells allografted in CDF/BDF mouse assessed as survival time at 12.5 mg/kg, ip administered as qd for 1 to 9 days relative to control; assay type: functional; conditions: route intraperitoneal
P388 [8] = assay: Antitumor activity against mouse P388 cells allografted in CDF/BDF mouse assessed as survival time at 6.25 mg/kg, ip administered as qd for 1 to 9 days relative to control; assay type: functional; conditions: route intraperitoneal
P388 [9] = assay: Antitumor activity against mouse P388 cells allografted in CDF/BDF mouse assessed as survival time at 37.5 mg/kg, ip administered as qd on day 5, 9, 13; assay type: functional; conditions: route intraperitoneal
Rattus norvegicus = species: Rattus norvegicus; assay: Cardiotoxicity in rat assessed as minimum cumulative cardiotoxic dose by Zbinden test; assay type: toxicity, organism-based; conditions: in vivo
In short: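 Zbinden cardiotoxicity assay in rats. Drug was given cumulatively, with ECG monitoring. Value is the minimum total dose (mg/kg) that causes significant ECG alterations.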

[10] = Aqueous solubility of the compound using 10% propylene glycol vehicle; assay type: physicochemical; conditions: 10% propylene glycol in water
[11] = Aqueous solubility of the compound; assay type: physicochemical; conditions: water
P388 [12] = assay: Antitumor activity against mouse P388 cells allografted in CDF/BDF mouse assessed as survival time at 25 mg/kg, ip administered as qd for 1 to 9 days relative to control; assay type: functional; conditions: route intraperitoneal
Salmonella typhimurium [13] = assay: Mutagenicity in Salmonella typhimurium TA98 assessed as number of revertants by Ames test in presence of microsomal activation; assay type: toxicity, organism-based; conditions: salmonella enterica subsp. enterica serovar typhimurium
In short: (§2)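 Ames plate test using Salmonella typhimurium tester strain TA98. Compounds were tested over dose ranges of 0-20 to 0-100 µg/plate, depending on the compound, and the toxicity level per plate was noted. Mutagenicity is expressed as revertants produced per nmol of compound.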

Salmonella typhimurium [14] = assay: Mutagenicity in Salmonella typhimurium TA98 assessed as number of revertants by Ames test in absence of microsomal activation; assay type: toxicity, organism-based; conditions: salmonella enterica subsp. enterica serovar typhimurium; in short: as §2
Salmonella typhimurium [15] = assay: Toxicity in Salmonella typhimurium TA98 assessed as concentration required to cause mortality per plate; assay type: organism-based; conditions: salmonella enterica subsp. enterica serovar typhimurium
In short: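 Ames plate test with Salmonella typhimurium tester strain TA98. Compounds were tested over ranges from 0–20 up to 0–100 µg/plate, depending on compound. The toxicity level is reported in µg/plate.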

P388 [16] = assay: Antitumor activity against mouse P388 cells allografted in CDF/BDF mouse assessed as survival time at 8 mg/kg, ip administered as qd on day 5, 9, 13; assay type: functional; conditions: route intraperitoneal
P388 [17] = assay: Antitumor activity against mouse P388 cells allografted in CDF/BDF mouse assessed as survival time at 0.78 mg/kg, ip administered as qd for 1 to 9 days relative to control; assay type: functional; conditions: route intraperitoneal
P388 [18] = assay: Antitumor activity against mouse P388 cells allografted in CDF/BDF mouse assessed as survival time at 4 mg/kg, ip administered as qd for 1 to 9 days relative to control; assay type: functional; conditions: route intraperitoneal

SMILES	EC50 (L1210 [1])	ΔTm (Calf thymus DNA)	EC50 (L1210 [3])	Ratio ED50 (L1210 [4])	MTC (Rattus norvegicus)	Activity (Salmonella typhimurium [13])	other results
CCCCCCCCCCN(CCCCCCCCCC)[C@H]1C[C@H](O[C@H]2C[C@](O)(C(C)=O)Cc3c(O)c4c(c(O)c32)C(=O)c2c(OC)cccc2C4=O)O[C@@H](C)[C@H]1O.Cl	280000 nM	0.1 °C	130000 nM	2.1	–	–	T/C (P388 [2]): <125%
COc1cccc2c1C(=O)c1c(O)c3c(c(O)c1C2=O)C[C@@](O)(C(O)CO)C[C@@H]3O[C@H]1C[C@H](N2CCCCC2)[C@H](O)[C@H](C)O1.Cl (some centres not stated)	720 nM	12.5 °C	100 nM	7.2	–	–	T/C (P388 [5]): 157%; T/C (P388 [6]): 143%
COc1cccc2c1C(=O)c1c(O)c3c(c(O)c1C2=O)C[C@@](O)(C(C)=O)C[C@@H]3O[C@H]1C[C@H](NC(C)C)[C@H](O)[C@H](C)O1.Cl	1100 nM	10.6 °C	320 nM	3.4	–	–	T/C (P388 [7]): 199%
COc1cccc2c1C(=O)c1c(O)c3c(c(O)c1C2=O)C[C@@](O)(C(C)O)C[C@@H]3O[C@H]1C[C@H](NCc2ccccc2)[C@H](O)[C@H](C)O1.Cl (some centres not stated)	1700 nM	6.25 °C	320 nM	5.3	–	–	T/C (P388 [8]): 221%
COc1cccc2c1C(=O)c1c(O)c3c(c(O)c1C2=O)C[C@@](O)(C(C)=O)C[C@@H]3O[C@H]1C[C@H](N(Cc2ccccc2)Cc2ccccc2)[C@H](O)[C@H](C)O1.Cl	> 100000 nM	1.35 °C	10000 nM	>10	125 mg/kg	0.5 nmol⁻¹	T/C (P388 [9]): 209%; solubility [10]: > 36000 µg/mL; solubility [11]: 200 µg/mL; T/C (P388 [12]): 259%; Activity (Salmonella typhimurium [14]): Non-toxic
COc1cccc2c1C(=O)c1c(O)c3c(c(O)c1C2=O)C[C@@](O)(C(O)CO)C[C@@H]3O[C@H]1C[C@H](NCc2ccccc2)[C@H](O)[C@H](C)O1.Cl (some centres not stated)	1400 nM	7.6 °C	290 nM	4.8	–	–	T/C (P388 [9]): 135%; T/C (P388 [5]): 176%
COc1cccc2c1C(=O)c1c(O)c3c(c(O)c1C2=O)C[C@@](O)(C(C)=O)C[C@@H]3O[C@H]1C[C@H](N)[C@H](O)[C@H](C)O1 [DAUNORUBICIN]	660 nM	–	330 nM	–	14 mg/kg	100 nmol⁻¹	Activity (Salmonella typhimurium [15]): 5 µg; T/C (P388 [16]): 132%; T/C (P388 [17]): 160%
COc1cccc2c1C(=O)c1c(O)c3c(c(O)c1C2=O)C[C@@](O)(C(C)=O)C[C@@H]3O[C@H]1C[C@H](N(C)C)[C@H](O)[C@H](C)O1.Cl	670 nM	–	64 nM	10.4	11 mg/kg	0 nmol⁻¹	Activity (Salmonella typhimurium [15]): 20 µg; Activity (Salmonella typhimurium [14]): Non-toxic
CCN(CC)[C@H]1C[C@H](O[C@H]2C[C@](O)(C(C)=O)Cc3c(O)c4c(c(O)c32)C(=O)c2c(OC)cccc2C4=O)O[C@@H](C)[C@H]1O.Cl	670 nM	13.6 °C	130 nM	5.2	–	–	T/C (P388 [18]): 178%
